The values that follow come from ChEMBL document CHEMBL4513216, “Probing the Open Global Health Chemical Diversity Library for Multistage-Active Starting Points for Next-Generation Antimalarials” (ACS Infect Dis, 2020).

This data set can be described thus: Toxicity liver stage against HepG2, at 10uM. Format: cell-based. Also noted: test concentration 10 uM, cell line HepG2-A16-CD81EGFP. As to conditions: human, HepG2-A16-CD81EGFP cells; read-out: INHIBITION
The gist of the method: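 Uninfected HepG2-A16-CD81EGFP cells, 3 × 10^3 per well, 1536-well, plated on prespotted compound at 10 μM final, parasite-free screening media added to match infected plates; puromycin 10 μM positive, DMSO 0.5% negative; run in parallel with 48 h PbLuc assay at 37 °C, 5% CO2; viability by CellTiter-Glo luminescence, normalized to controls.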

Consider `COCCN1C2(CCN(CC3CC3)C2)c2ccccc2S1(=O)=O` (stereo unspecified), for which the cytotoxicity at 10 µM is -130%.
For `CN(C(=O)Cc1ccc(NC(=O)NC2CC2)cc1)c1ccccc1`, the cytotoxicity at 10 µM turned out to be 6.35%.
For the molecule `Cc1c(F)cccc1NC(=O)N(C(C)CS(C)(=O)=O)C1CC1` (stereo unspecified), the cytotoxicity at 10 µM stood at 8.29%.
The result for `O=C(CCc1nccs1)N1CCN(c2ccc(Br)cn2)CC1` reads -2.65%.
The result for `C[C@@H]1CN(c2nc3c(cc2C(N)=O)CCC3)CC[C@@]1(O)C1CCC1` reads 0.186%; that for `Cc1ccc(N2CCCC(N(C)Cc3nnc(C4CC4)o3)C2)nn1` (stereo unspecified), 6.2%.
Then `O=C(C1CCS(=O)(=O)CC1)N1CCC(Cc2ccc(F)cc2)CC1`, with -41.9%; and `CCCN(Cc1ccc(S(=O)(=O)NC)cc1)Cc1ccccc1OC`, with -0.89%.
`O=C1NCCCC12CCN(Cc1ccc(-c3ccccc3)s1)C2` (stereo unspecified): the cytotoxicity at 10 µM was found to be 16.9%.
`CCN(C)C[C@@H]1CN(C(=O)NC2CCCCC2)C[C@@H]1CO`: the cytotoxicity at 10 µM was -1.53%.
The result for `c1cnc2[nH]c(C3CCCNC3)c(CN3CCCOCC3)c2c1` (stereo unspecified) reads -1.43%; that for `Cc1ncsc1CN1C[C@@H]2CCCO[C@@H]2[C@H](Nc2ccccn2)C1`, 2.31%; that for `O=C(c1ccc(C(F)(F)F)cc1)N1C[C@@H](CN2CCCCC2)[C@@H](CO)C1`, 0.313%.
Then `c1cnc(N2CCO[C@H]3[C@H](OCCN4CCOCC4)CC[C@@H]32)nc1`, with -10.2%; and `c1ccc(-c2cnn3cc(CN4CCC5(CCO5)CC4)cnc23)cc1`, with 1.64%; and `COC[C@H]1CCCN1c1nccc(-c2cnn(-c3ccccc3C)c2)n1`, with 8.63%.
Then `Cc1c(CN2CC[C@@H](N3CCC(O)CC3)[C@H](O)C2)[nH]c2ccc(F)cc12`, with 4.07%.
Consider `CCC(C)(C)NCc1nc(C(C)(C)NC(=O)OC(C)(C)C)no1`, for which the cytotoxicity at 10 µM was 2.35%.
Regarding `O=C(NC1CCC1)[C@H]1C[C@@H]2[C@@H](C1)OCCN2CC1CC1`, the cytotoxicity at 10 µM is -2.17%.
Turning to `c1ccc2c(c1)ccn2CCCNC1CCOC2(CCOCC2)C1` (stereo unspecified), the cytotoxicity at 10 µM is -7.04%.
Then `CN(Cc1ccc(F)cc1)CC1(O)CCCN(CC(C)(C)C)C1=O` (stereo unspecified), with -9.35%; and `FC(F)(F)c1nc(C2CCNCC2)no1`, with 5.88%; and `O=C1CCC2(CCCN(CCn3cc(Cl)cn3)C2)CN1C1CCCC1` (stereo unspecified), with 4.71%.
The result for `COCCNC(=O)[C@H]1CN(c2nnc(C)s2)C[C@H]2OCC[C@@H]12` reads -1.96%; that for `Cc1ccsc1CNC(=O)c1ccc2c(c1)CCC(=O)N2`, 4.91%; that for `CN(C)C(=O)CN1CCC2(CCN(S(C)(=O)=O)CC2)C1=O`, 2.2%.
Then `O=C(CC1CC1)N1C[C@@H]2CN(c3ccccc3)C(=O)[C@@H]2C1`, with -1.48%; and `Cc1cccc(N2CC[C@H]3[C@H](CO[C@@H]3CN(C)Cc3ccco3)C2)n1`, with 13.8%; and `CC(C)CC(=O)N1CCN(Cc2csc(-c3ncccn3)n2)CC1`, with 8.61%.
For `COc1ccccc1OC1CCN(c2nccc(N)n2)CC1`, the cytotoxicity at 10 µM amounted to 9.28%.
The result for `CCC(=O)N1CSCC1C(=O)N(C)CCc1ccccc1` (stereo unspecified) reads 19.5%; that for `CN(c1ncnc2ccccc12)C1CCCN(c2cccnn2)C1` (stereo unspecified), 19.5%.
Then `CCn1cnnc1CNC(=O)N1CCN(c2ccccc2OC)CC1`, with -6.02%; and `C[S+]([O-])c1cccc(NC(=O)N(CCC#N)Cc2ccccn2)c1` (stereo unspecified), with 10.6%; and `CNC(=O)NCC(=O)N1CCCC1Cc1cccc(F)c1` (stereo unspecified), with -2.59%.
The result for `CC(=O)N1CCN(C(=O)NCc2ccccc2Cn2cncn2)CC1` reads 0.0453%; that for `Cc1cc(C(=O)NCC2(C(N)=O)CCOCC2)nn1C(C)(C)C`, -16.6%; that for `CC(C)c1nnc2n1CCN(CCS(=O)(=O)c1ccccc1)C2`, -8.22%.
For the molecule `Cn1nc(CNC(=O)NCc2ccc(Cl)cc2)c2c1CCOC2`, the cytotoxicity at 10 µM stood at 2.81%.
Consider `O=C(c1ccc(S(=O)(=O)N2CCSCC2)cc1)N1CCC(O)C1` (stereo unspecified), for which the cytotoxicity at 10 µM was 4.91%.
Regarding `Nc1nc2c(c(NCC(c3cccnc3)N3CCOCC3)n1)CCCC2` (stereo unspecified), the cytotoxicity at 10 µM was -14.9%.
The result for `CS(=O)(=O)N1CCC(c2cncc(Cl)n2)CC1` reads 16%; that for `CCOCC1CN(Cc2cnn(C)c2)Cc2ncn(C)c21` (stereo unspecified), -79.2%.
Then `Cc1ccc(CN(C(=O)C(C)NC(N)=O)C2CC2)cc1C` (stereo unspecified), with 7.47%; and `COC[C@]12COC[C@H]1CN(C(=O)C1CCSCC1)C2`, with 2.2%; and `CCS(=O)(=O)c1ncc(CN(C)Cc2ccc(C)o2)n1CCOC`, with -4.66%.
The result for `Cc1cnc(C)c(N2CCC(Cc3ccccc3Cl)(C(=O)O)CC2)n1` reads 3.4%.
Consider `O=C(NCC1(O)CCSC1)c1ccn(-c2ccccc2F)n1` (stereo unspecified), for which the cytotoxicity at 10 µM is 2.88%.
On to `Cc1cc(C)nc(N2CCCC2c2[nH]ncc2C(=O)N(C)C)n1` (stereo unspecified), for which the cytotoxicity at 10 µM is -1.51%.
The result for `CC(C)CN1CC2(CCN(C(=O)c3cnccn3)CC2)CC1=O` reads 2.46%; that for `COC1CCN(S(=O)(=O)N2CC(c3ccccc3)C(C)(C)C2)CC1` (stereo unspecified), 3.64%.
Then `Cc1noc(C)c1S(=O)(=O)N(C)Cc1nn(C)c(Cl)c1Cl`, with -6.01%; and `Cc1cc(C)c(CNC(=O)N2CCN(c3nccs3)CC2)c(=O)[nH]1`, with -20.9%.
Then `Cc1ccccc1-c1cc(NC(=O)CC(C)C)n(CCO)n1`, with 7.47%; and `Cc1ccnc(N2CCC(C(N)=O)CC2)n1`, with -18.3%.
Take `Cc1nn(C)c(N(C)C)c1CNC1CCOc2ccccc21` (stereo unspecified): the cytotoxicity at 10 µM is -9.66%.
Then `Nc1nnnn1NCc1cccc(Cl)c1Cl`, with 11.5%; and `Cc1nn(C)c2nc(N(Cc3nccs3)C3CC3)sc12`, with -45.9%.
Then `Cc1nc(C2CCCN2CC(=O)NCCOc2ccccc2)no1` (stereo unspecified), with -6.54%; and `Cn1ccnc1CN1CCCC(CO)(CCc2ccccc2)C1` (stereo unspecified), with -3.36%.
Then `CCc1[nH]c2c(CNC(=O)C3CCS(=O)(=O)CC3)cc(C)cc2c1C`, with 1.87%; and `O=C(CCCOc1ccc(F)cc1F)N1CCCC1Cn1cccn1` (stereo unspecified), with -5.67%; and `CC(Cn1cccn1)NCc1nc(-c2cccs2)no1` (stereo unspecified), with -8.7%.
For `COc1ccccc1C(=O)NC[C@H]1COCc2nc3c(C)cccc3n21`, the cytotoxicity at 10 µM is 0.331%.
Then `NC(=O)C1(CCCc2ccccn2)CCCN(c2ncccn2)C1` (stereo unspecified), with -5.69%.
The result for `CCn1cc(NC(=O)NCc2ccc3c(c2)OCO3)cn1` reads -1.1%; that for `COCC(=O)NCC1CCN(Cc2ccsc2)CC1`, -3.88%.
Then `CCc1noc(C2CCCCN2C(=O)c2ccn(C3CCCC3)n2)n1` (stereo unspecified), with 11.8%; and `Cc1cc(CN2CCN(C(=O)c3sccc3C3CC3)CC2)on1`, with 4.69%.
With `Cc1ccc(C(=O)N2CC[C@@]3(C[C@@H](NS(C)(=O)=O)CCO3)C2)s1`, the cytotoxicity at 10 µM is -73.9%.
Then `O=C(NCc1cc[nH]n1)NCC(O)c1ccc(F)c(F)c1` (stereo unspecified), with -21%.
The result for `CCC[C@H]1CN(c2nc(CO)cs2)C[C@@H]1NC(=O)C1(COC)CC1` reads -2.87%; that for `COCCN1CCC2(CC1)CN(C(=O)c1cccs1)CCO2`, -14.1%; that for `CCN(C(=O)COc1nc(Cc2ccc(F)cc2)no1)C1CC1`, 5.09%.
Then `COc1cc2c(cc1CN1CCc3sccc3C1C)OCCO2` (stereo unspecified), with 8.92%; and `CNS(=O)(=O)Cc1cccc(CNc2ccc(Cl)cn2)c1`, with -5.71%.
In the case of `c1cncc(OCc2noc3c2CN(Cc2ccsc2)CC3)c1`, the cytotoxicity at 10 µM amounted to 4.76%.
The result for `Cn1cc2c(n1)C(CNC1CCOCC1)OCC2` (stereo unspecified) reads 9.31%.
For `O=C([C@@H]1CCCN1c1nccc(Nc2ccccc2)n1)N1CCCCC1`, the cytotoxicity at 10 µM was found to be 0.325%.
The result for `Cn1ccnc1CN1CCCC(Cc2ccccn2)C1` (stereo unspecified) reads 2.75%; that for `CCn1ncnc1C(C)Nc1cc(C2CCNCC2)nc(C)n1` (stereo unspecified), -6.77%.
Then `Cc1nc(C)c(CC(=O)N2CCN(CC(C)C)CC2)c(=O)[nH]1`, with -12.3%; and `COCCN1CCc2cc(C(=O)N(C)C)c(NC(C)C)nc2CC1`, with -3.91%; and `Cc1ccc(Br)cc1NC(=O)NCC(O)CO` (stereo unspecified), with 12.9%.
The result for `CC(c1ncc(-c2ccccc2)o1)N1CCN(C(=O)N(C)C)CC1` (stereo unspecified) reads -12.1%; that for `CC1CCc2nc(O)c(C(=O)NCc3ccccc3F)cc2C1` (stereo unspecified), 4.47%; that for `O=C1CC(N(C(=O)c2csc(-c3ccccc3)n2)C2CC2)C(=O)N1` (stereo unspecified), 15.2%.
Take `Cc1ccc2c(c1)OCCCC2NCc1nnc2n1CCCCC2` (stereo unspecified): the cytotoxicity at 10 µM is -7.89%.
Take `O=C(NCCN1CCOCC1)c1ccnn1-c1ccc2ccccn12`: the cytotoxicity at 10 µM worked out at 10.9%.
Then `COCC(=O)N1C[C@H](N(C)Cc2cncnc2)[C@H]2OCCC[C@H]21`, with -99.2%.
The result for `COc1ccc(CNC(C)Cn2cccn2)cc1F` (stereo unspecified) reads -0.544%.
The result for `CN(C)CCO[C@H]1CN(Cc2ccoc2)[C@@H]2COC[C@H]12` reads -1.23%.
As for `CNC(=O)C(C)CN(C)C(=O)Nc1ccc(F)c(-n2cccc2)c1` (stereo unspecified), the cytotoxicity at 10 µM is -2.07%.
Then `CCN(CCNS(=O)(=O)C1CCOCC1)C(=O)OC(C)(C)C`, with -1.8%; and `O=c1[nH]ccn1CCCN1CC=C(c2cnn(-c3ccccc3)c2)CC1`, with 7.95%; and `Cc1nc(CN2CCCC(NCCOc3ccccc3)C2)no1` (stereo unspecified), with -7.98%.
